Laboratory results reported in the EternaBench riboswitch data.

Tested on: MS2 coat protein
Assay: apparent Kd, MS2 coat protein; higher = weaker binding; RNA-MaP array
In short: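 Apparent Kd is the median of per-cluster binding-curve fits for designed RNAs transcribed from sequenced DNA templates on an Illumina sequencing chip. The RNAs were incubated at room temperature with fluorescently labeled MS2 coat protein at 1.5 nM to 3 μM, with or without input ligand, and designs measured on fewer than 10 clusters were excluded.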

[1] = designed as: OFF switch for flavin mononucleotide, no ligand
[2] = ligand present: flavin mononucleotide, designed as: OFF switch for flavin mononucleotide
[3] = designed as: ON switch for flavin mononucleotide, no ligand
[4] = ligand present: flavin mononucleotide, designed as: ON switch for flavin mononucleotide

## UGCCCAAACAUGAGGAUCACCCAUGUUGUGACCUCGGGAGCCAGAAGGGUAUUAAACAAGUCGGUACAGGAUAUGGUCUAGUAA
[1]
  apparent Kd: 343 nM
[2]
  apparent Kd: 214 nM

## AGGAAACAUGAGGAUCACCCAUGUGAGGAUAUACAAAAGAGCGAAAGAAGAAAUUAAUGUAGAAGGCACGUCAA
[1]
  apparent Kd: 15.1 nM
[2]
  apparent Kd: 13.3 nM

## GGUACGGCAGGAUAUGGCCUGGACUACAUGAGGAUCACCCAUGUCUUGCAGAAUGUCUAGCCAGAAGGGCCAUGAA
[1]
  apparent Kd: 14.6 nM
[2]
  apparent Kd: 8.52 nM

## GGCGAUCAGUGAGGAUAUUCCGCGCAAAUACUAGAAGAAGGCACGUAUCAAGGGUUCAGAACAUGAGGAUCACCCAUGUCAAGC
[3]
  apparent Kd: 14 nM
[4]
  apparent Kd: 10.1 nM

## AGUAAAGUAGAAGGAUAUCACGAACAUGAGGAUCACCCAUGUUAAGAUCGGCGUGAGACAACAGAUGAGAAGGACUAAUAUGCU
[1]
  apparent Kd: 10.9 nM
[2]
  apparent Kd: 10.2 nM

## CUCGAGUUUACAGGAUAUUAGGAAAUCGGAUAUUAAGAAGGGUAAAUGUACAUGAGGAUCACCCAUGUUCUCUGCUGCGUCAUA
[1]
  apparent Kd: 15.4 nM
[2]
  apparent Kd: 14.5 nM

## CACUACAUGAGGAUCACCCAUGUAUACUGACGAGGACCGGUACGGCCGCCACUCGAACCGAAACCGACUUCAUUCUGUGUACCAU
Designed as: ON switch for tryptophan, no ligand
  apparent Kd: 15.4 nM
Ligand present: tryptophan, designed as: ON switch for tryptophan
  apparent Kd: 16.2 nM

## ACUUAGAGAUAGAAGGAUGGAGUCAGGGUCCACAUAGGAUAUAUCUUGCACGAAACAUGAGGAUCACCCAUGUUGGAAUCCUCU
[1]
  apparent Kd: 30.4 nM
[2]
  apparent Kd: 27.8 nM

## CAAAGGAACCAGAAGGCCAUAGGUAAAAUAGUUGGAGGAUAUGGGCACAUGAGGAUCACCCAUGUUCACUGUAAUCAGGAAUAG
[3]
  apparent Kd: 102 nM
[4]
  apparent Kd: 35.3 nM

## UACCAAAUCACAGGAUAUGAGGCGCCAGCUAGGUCAGAAGGGUGACAUGAGGAUCACCCAUGUUCGCAGAAAAUAAUUGCUAAG
[3]
  apparent Kd: 688 nM
[4]
  apparent Kd: 678 nM

## ACGAGGUACACAGGAUAUGCAAACAUGAGGAUCACCCAUGUGUUCGCCAAUAUCGUGAAUGUGUCGCAGAAGGGUGGUAGUCUA
[3]
  apparent Kd: 12.3 nM
[4]
  apparent Kd: 9.83 nM

## CGCGCUGAAGGAUAUGCAUUGGACUACAUGAGGAUCACCCAUGUCCCGUCUUGUGGACCCGCAGAAGGUCACUACC
[1]
  apparent Kd: 9.25 nM
[2]
  apparent Kd: 12 nM

## CUGAAGUCUGACCCUCGAAACAUGAGGAUCACCCAUGUAGUCAGAAGGCGAUUGUGAGCAGGAAUCGAGGAUAUGAACUAGUUU
[1]
  apparent Kd: 7.72 nM
[2]
  apparent Kd: 10 nM

## UAGAGGUACGUUGGCGAACAUGAGGAUCACCCAUGUAAAUGAAGAAGGUGUGUUGCGCAAAACGACAAGGAUAUUCAAGACAUC
[3]
  apparent Kd: 83.4 nM
[4]
  apparent Kd: 50.7 nM

## CUUCAGGCGGAGGAUAUCUUACAGUUAUCGUACAGAGAAGGCCGCACAUGAGGAUCACCCAUGUCAGGCGACUU
[1]
  apparent Kd: 29.8 nM
[2]
  apparent Kd: 162 nM

## GGGAUGUUAGGAUAUGCUGGUUAAAAGAGAUUAAUACUCUAGCAGAAGGAACAUGAGGAUCACCCAUGUAGACA
[1]
  apparent Kd: 10.6 nM
[2]
  apparent Kd: 26.4 nM

## CGAUACAAAUAAAGCGUUCGUCCGCCAGAUACCAGAUUCAUUUCCAUCCCUUGGCAGCUGUCGACAUGAGGAUCACCCAUGUUUG
Designed as: OFF switch for theophylline, no ligand
  apparent Kd: 18.3 nM
Ligand present: theophylline, designed as: OFF switch for theophylline
  apparent Kd: 20.9 nM

## UUUGAAAAGCAGAAGGUUCAUAACAUGAGGAUCACCCAUGUGACAUUAAUGAUCCGGUUUUUACGAAAGGAUAUGCUUCUCCUA
[1]
  apparent Kd: 8.33 nM
[2]
  apparent Kd: 32.6 nM

## UAAUGCAUAACAUGAGGAUCACCCAUGUAGUAAAAUGGUGGUUAGGAUAUAGCACGUGAAUCGACCUAGAAGGAACGUCCUUAC
[1]
  apparent Kd: 33.3 nM
[2]
  apparent Kd: 30 nM

## GUUUUGGUACGAGGAUAUAAUGCCCUUGGAGAGUUAGAAGGCGUACGGGCUGUCCAUUAGAUACAUGAGGAUCACCCAUGUGAG
[1]
  apparent Kd: 14.7 nM
[2]
  apparent Kd: 12.2 nM

## AAAACGGGUUAGAAGGGCAAUUUUGAUGACAGUGCAGGAUAUAACUUGUGUCCGAAUAUGGACAUGAGGAUCACCCAUGUUAGU
[3]
  apparent Kd: 468 nM
[4]
  apparent Kd: 185 nM

## AGCGCUUAACCAUAGGAUAUAUUGAUCAUUACAUGAGGAUCACCCAUGUGUCGAAGAAGGCAAUCAUAGAAGGAUGUCAUGUCGCU
[3]
  apparent Kd: 26.7 nM
[4]
  apparent Kd: 17.3 nM

## ACUUGACAUGAGGAUCACCCAUGUGAUCCGUCAUUAGGAUAUCGAAGGUAUAUCACGCCUCGAGAAGGAAUAGCGG
[3]
  apparent Kd: 361 nM
[4]
  apparent Kd: 65.5 nM
